Assay results as given in PubChem BioAssay.
Inconclusive results are not listed. Calls of active or inactive are those of the source.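 The calls were made as follows, unless noted: active = viability increase at or above a cutoff of the median across tested compounds plus 3 SD (cut at about 8.5% in these data, passing the limit was not always enough); inconclusive = some gains above the cutoff, reason not given; inactive = the rest.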

Assays:
[1] = OD615 S. cerevisiae growth inhibition, permissive medium, pilot counter-assay, permissive growth control for S. cerevisiae lifespan shortening project (AID 705;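 active = growth inhibition above 25% in both replicates, a cutoff set 3 SD above the mean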); details: OD615, 24 h, at 10 µM, hits give high values
Procedure, shortened: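 Material: engineered DeaD yeast; compound dosing: one dose 10 µM, DMSO 0.25% final; measure: yeast growth inhibition indicated by reduced 24 h OD615; detection: OD615 turbidity read; incubation: cells pre-grown 4 h, then 24 h compound exposure, 30 °C humidified; medium: permissive synthetic complete medium with raffinose and galactose carbon sources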

[2] = Restrictive medium S. cerevisiae growth inhibition, OD615, pilot screen of yeast lifespan reduction project, restrictive growth control (AID 706;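 active = growth inhibition above a set limit, 3 SD over mean compound inhibition, in both replicates, cut at about 43% in these data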;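 also: modified DeaD lifespan yeast strain shifted to restrictive glucose medium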); details: OD615, 48 h, at 10 µM, hits give high values
Procedure, shortened: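 material = engineered S. cerevisiae DeaD strain | medium = glucose-based CSMM-D restrictive medium | times = 4 h pre-incubation, 48 h exposure at 30 °C | technique = OD615 absorbance reading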

[3] = viability gain of MRP-1-high H69AR cells under doxorubicin, pilot screen, MRP-1 activator project, CellTiter-Glo, duplicate (AID 807); details: H69AR viability with doxorubicin, CellTiter-Glo luminescence; at 10 µM; hits give high values;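 also: compound pretreatment 18-22 h then 72 h combined with doxorubicin; 0% = doxorubicin alone and 100% = vehicle without doxorubicin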
[4] = growth suppression of beta-catenin knockout HCT116, pilot screen, human colon tumor cells (AID 823;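 active = cell viability at or below a set limit in both duplicate runs, the limit being the all-compound median minus 4 SD, cut at about 23% in these data, passing the limit was not always enough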;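 also: 0% = wells killed by 20 µM Hyamine and 100% = untreated DMSO cell wells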); details: CellTiter-Glo, 60 h, at 10 µM, hits give low values
[5] = growth suppression of PTEN-deleted HCT116, pilot screen, cell-based, HCT116 clonal line, CellTiter-Glo (AID 824;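 active = viability at or below 27.92% in each of two runs, the all-compound median minus 4 SD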;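 also: 0% = 20 µM Hyamine control and 100% = vehicle cell control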); details: 60 h, at 10 µM, hits give low values
[6] = inhibitors of the yeast RAM network, pilot screen, dse1pr::URA3 reporter, 5-FOA selection (AID 869;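 active = inhibition over a set limit, the all-compound mean plus 3 SD, in both replicate runs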;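 also: 0% = DMSO wells with no growth and 100% = 10 µM 1-NA-PP1 with full growth; RAM network block rescues cells from 5-FOA so hits raise OD615 growth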); details: S. cerevisiae dse1pr::URA3 5-FOA growth, OD615, 2 d; at 10 µM; hits give high values; strain carries analog-sensitive mutant Cbk1 kinase
[7] = RAM signaling pathway blockade in yeast – S. cerevisiae, Pdr1DBD-CYC8 efflux-inhibited sensitized strain, primary screen (AID 1298;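 active = RAM network inhibition above 8.4% in each of two replicates, 3 SD over the compound average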;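 also: 0% = DMSO untreated cells without growth and 100% = 10 µM 1-NA-PP1 full growth; higher means more yeast growth rescued from 5-FOA killing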); details: S. cerevisiae cbk1-as DSE1-URA3 strain, 5-FOA growth OD615, 2 d; at 50 µM; hits give high values

CCn1c(=O)c2cc(C(=O)NCCN3CCOCC3)sc2c2ccccc21
inactive: growth inhibition [1] -7.14% | growth inhibition [2] -3.89% | viability increase [3] -4.73% | viability [4] 92.2% | viability [5] 76.1% | inhibition [6] 2.47% | RAM network inhibition [7] 1.02%

O=C(NC(C(=O)c1ccccc1)N1CCOCC1)c1ccccc1 (configuration not stated)
inactive: growth inhibition [1] -2.93% | growth inhibition [2] 13.8% | viability increase [3] -2.37% | viability [4] 99.3% | viability [5] 101% | inhibition [6] 1.61% | RAM network inhibition [7] 1.98%

CCOC(=O)c1ccc2ncc(C(=O)OCC)c(NCCCN3CCOCC3)c2c1
inactive: growth inhibition [1] -4.12% | growth inhibition [2] 8.23% | viability increase [3] -5.66% | viability [4] 81.2% | viability [5] 84.5% | inhibition [6] 0.495% | RAM network inhibition [7] 0.57%

COC(=O)COC(=O)c1ccc(O)cc1
inactive: growth inhibition [1] 7.13% | growth inhibition [2] 4.2% | viability increase [3] -0.65% | viability [4] 99.5% | viability [5] 102% | inhibition [6] 2.5% | RAM network inhibition [7] 2.15%

CC(C)n1c(=O)[nH]c2ccccc21
inactive: growth inhibition [1] -18.3% | growth inhibition [2] -9.29% | viability increase [3] -4.28% | viability [4] 89% | viability [5] 89.8% | inhibition [6] 0.575% | RAM network inhibition [7] 2.88%

COc1ccccc1NC(=O)C1CCCN(S(=O)(=O)c2cnc[nH]2)C1 (configuration not stated)
inactive: growth inhibition [1] 1.64% | growth inhibition [2] -3.54% | viability increase [3] -0.26% | viability [4] 97% | viability [5] 95.5% | inhibition [6] 0.53% | RAM network inhibition [7] 0.84%

CCCCOC(=O)Nc1ccccc1C(N)=O
inactive: growth inhibition [1] -16.1% | growth inhibition [2] -13% | viability increase [3] 0.35% | viability [4] 95.3% | viability [5] 102% | inhibition [6] 1.07% | RAM network inhibition [7] 1.72%

O=C1CCCC2=C1C(c1cn(-c3ccccc3)nc1-c1cccs1)c1c([nH]c(=O)[nH]c1=O)N2 (configuration not stated)
inactive: growth inhibition [1] -11.2% | growth inhibition [2] -27.7% | viability increase [3] 1.36% | viability [4] 106% | viability [5] 99.1% | inhibition [6] 0.32% | RAM network inhibition [7] 2.19%

COc1ccc(OC)c(NC(=O)Cn2cnc3c(cnn3-c3ccccc3)c2=O)c1
inactive: growth inhibition [1] 3.69% | growth inhibition [2] 7.43% | viability increase [3] -0.9% | viability [4] 98% | viability [5] 94.2% | inhibition [6] 1.27% | RAM network inhibition [7] 0.95%

Clc1cccc(Nc2ncnc3c2cnn3-c2ccccc2)c1
inactive: growth inhibition [1] -15.3% | growth inhibition [2] -12.2% | viability increase [3] -2.07% | viability [4] 82.5% | viability [5] 78.6% | inhibition [6] 2.04% | RAM network inhibition [7] 4.85%

O=c1c2c3c(sc2nc2n1CCCCC2)CCCCC3
inactive: growth inhibition [1] -11.5% | growth inhibition [2] -20.9% | viability increase [3] 0.17% | viability [4] 91.3% | viability [5] 91.7% | inhibition [6] 1.92% | RAM network inhibition [7] 6.27%

CCOC(=O)C1CCN(C(c2cccc(OC)c2)c2sc3nc(C)nn3c2O)CC1 (configuration not stated)
inactive: growth inhibition [1] -2.67% | growth inhibition [2] -6.39% | viability increase [3] -1.96% | viability [4] 94.2% | viability [5] 95.9% | inhibition [6] 0.11% | RAM network inhibition [7] -0.51%

CC(=O)CCc1c(C)[nH]c2ccc(NC(C)=O)cc2c1=O
inactive: growth inhibition [1] 5.26% | growth inhibition [2] 8.18% | viability increase [3] -0.95% | viability [4] 100% | viability [5] 98% | inhibition [6] 0.77% | RAM network inhibition [7] 2.81%

CCOC(=O)N1CCC(Nc2ccc3nnc(-c4ccccc4)n3n2)CC1
inactive: growth inhibition [1] 12.3% | growth inhibition [2] 29.3% | viability increase [3] -6.99% | viability [4] 69.4% | viability [5] 66% | inhibition [6] -0.975% | RAM network inhibition [7] 2.57%

O=P(c1ccccc1)(c1ccccc1)C1CCCO1 (configuration not stated)
inactive: growth inhibition [1] -10.8% | growth inhibition [2] 8.75% | viability increase [3] 1.36% | viability [4] 97.7% | viability [5] 91.7% | inhibition [6] 2.44% | RAM network inhibition [7] 0.92%

O=C(NC1CCCCCC1)C1CCCN1S(=O)(=O)c1cccc2cccnc12 (configuration not stated)
inactive: growth inhibition [1] -10.1% | growth inhibition [2] -8% | viability increase [3] -0.87% | viability [4] 90.9% | viability [5] 92.1% | inhibition [6] 0.69% | RAM network inhibition [7] 3.74%

Cn1c(C(=O)N2CCN(c3ccc(F)cc3)CC2)cc2c(=O)n(C)c3ccccc3c21
inactive: growth inhibition [1] -6.62% | growth inhibition [2] -10.8% | viability increase [3] -2.2% | viability [4] 95.1% | viability [5] 85% | inhibition [6] 1.64% | RAM network inhibition [7] 1.39%

Cc1ccc(-n2ncc3c(=O)n(CC(=O)NCc4ccco4)cnc32)cc1C
inactive: growth inhibition [1] -5.52% | growth inhibition [2] -6.3% | viability increase [3] -5.18% | viability [4] 74.4% | viability [5] 56.4% | inhibition [6] 2.71% | RAM network inhibition [7] 1.9%

CCOC(=O)C(C(=O)Nc1ccccc1)C1CCCCC1 (configuration not stated)
inactive: growth inhibition [1] -7.22% | growth inhibition [2] 1.79% | viability increase [3] -5.02% | viability [4] 86.1% | viability [5] 86.7% | inhibition [6] -0.18% | RAM network inhibition [7] 3.67%

COc1ccc(Cc2nnc(SCC(=O)NC(C)c3ccccc3)o2)cc1 (configuration not stated)
inactive: growth inhibition [1] 2.93% | growth inhibition [2] -8.12% | viability increase [3] -1.25% | viability [4] 91.2% | viability [5] 86.8% | inhibition [6] 0.57% | RAM network inhibition [7] 4.19%

COc1cc(OC)cc(C(=O)Nc2cccc(NC(C)=O)c2)c1
inactive: growth inhibition [1] -2.19% | growth inhibition [2] -3.84% | viability increase [3] -2.31% | viability [4] 111% | viability [5] 108% | inhibition [6] 2.15% | RAM network inhibition [7] 2.04%

CCOc1ccc(Cc2nnc(SCC(=O)c3ccc(OC)cc3)o2)cc1
inactive: growth inhibition [1] 1.71% | growth inhibition [2] 25.5% | viability increase [3] 0.28% | viability [4] 54.3% | viability [5] 70.3% | inhibition [6] 1.66% | RAM network inhibition [7] 11.3%

O=C(Nc1ccccn1)c1cccc(S(=O)(=O)N2CCOCC2)c1
inactive: growth inhibition [1] 6.61% | growth inhibition [2] -0.23% | viability increase [3] -1.53% | viability [4] 102% | viability [5] 98.3% | inhibition [6] 1.09% | RAM network inhibition [7] 2.13%

Cc1nc2ccc(S(=O)(=O)NC(C(=O)N3CCn4c3nc3ccccc34)C(C)C)cc2s1 (configuration not stated)
inactive: growth inhibition [1] 0.9% | growth inhibition [2] 8.13% | viability increase [3] -1.67% | viability [4] 102% | viability [5] 97.2% | inhibition [6] 1.02% | RAM network inhibition [7] 5.83%

O=C(NCCc1ccccc1)C1CCN(C(=O)c2sccc2-n2cccc2)CC1
inactive: growth inhibition [1] -0.295% | growth inhibition [2] -8.75% | viability increase [3] -1.15% | viability [4] 101% | viability [5] 93.8% | inhibition [6] 3.48% | RAM network inhibition [7] 4%

Cc1ccc(S(=O)(=O)NCc2nc3ccccc3[nH]2)cc1
inactive: growth inhibition [1] -4.75% | growth inhibition [2] 4.05% | viability increase [3] 1.61% | viability [4] 98.7% | viability [5] 97.8% | inhibition [6] 2.42% | RAM network inhibition [7] 1.58%

CCCC(=O)c1cc(F)c(N2CCN(S(=O)(=O)c3ccccc3)CC2)cc1C
inactive: growth inhibition [1] -7.04% | growth inhibition [2] -27.6% | viability increase [3] 1.53% | viability [4] 90.3% | viability [5] 88.5% | inhibition [6] 3.01% | RAM network inhibition [7] 3.18%

O=C(c1cnn(-c2ccccc2)c1-n1cccc1)N1CCN(C2CCCCC2)CC1
inactive: growth inhibition [1] -1.61% | growth inhibition [2] 5.93% | viability increase [3] -3.1% | viability [4] 94% | viability [5] 93.4% | inhibition [6] 1.35% | RAM network inhibition [7] 2.87%

CC1CCCN(c2ncnc3c2cnn3-c2ccccc2)C1 (configuration not stated)
inactive: growth inhibition [1] -2.51% | growth inhibition [2] -4.29% | viability increase [3] -2.92% | viability [4] 77.5% | viability [5] 73.5% | inhibition [6] 0.15% | RAM network inhibition [7] 4.59%

Cn1c(=O)c2c(nc(CN3CCN(Cc4ccccc4)CC3)n2Cc2ccc(Cl)cc2)n(C)c1=O
active: viability [4] 8.81% | viability [5] 10.3%
inactive: growth inhibition [1] -2.47% | growth inhibition [2] -13.5% | viability increase [3] -6.52% | inhibition [6] 1.27% | RAM network inhibition [7] 2.33%

O=C(NCC1COc2ccccc2O1)C1C2C=CC3(CN(Cc4ccccc4Cl)C(=O)C13)O2 (configuration not stated)
inactive: growth inhibition [1] -6.06% | growth inhibition [2] -7.88% | viability increase [3] -1% | viability [4] 84.2% | viability [5] 84% | inhibition [6] 1.02% | RAM network inhibition [7] 0%

Cc1cc(N2CCN(C3CCCCC3)CC2)n2nc(C)nc2n1
inactive: growth inhibition [1] 5.17% | growth inhibition [2] 4.13% | viability increase [3] -2.07% | viability [4] 93.5% | viability [5] 96.2% | inhibition [6] 2.16% | RAM network inhibition [7] 5.03%

Cc1nnc(SCCn2c(N(C)Cc3ccccc3)nc3c2c(=O)[nH]c(=O)n3C)s1
inactive: growth inhibition [1] -9.54% | growth inhibition [2] -5.15% | viability increase [3] -3.65% | viability [4] 99.8% | viability [5] 97.5% | inhibition [6] 2.33% | RAM network inhibition [7] 5.64%

Cc1ccc(OCc2nc(-c3ccccn3)no2)c(Br)c1
inactive: growth inhibition [1] 1.26% | growth inhibition [2] 4.31% | viability increase [3] 1.13% | viability [4] 86.7% | viability [5] 84.9% | inhibition [6] -0.35% | RAM network inhibition [7] 1.62%

CCOC(=O)c1sc(/N=C/N(C)C)c(C(=O)OCC)c1C
inactive: growth inhibition [1] -5.24% | growth inhibition [2] 0.92% | viability increase [3] -3.82% | viability [4] 95.3% | viability [5] 90.4% | inhibition [6] 1.98% | RAM network inhibition [7] 7.56%

CCC(C)NC(=O)CS(=O)Cc1nc(-c2cccc(C)c2)oc1C (configuration not stated)
inactive: growth inhibition [1] -12.9% | growth inhibition [2] -5.66% | viability increase [3] -1.72% | viability [4] 99.4% | viability [5] 88.2% | inhibition [6] 1.52% | RAM network inhibition [7] 4.65%
